Results on one compound are retold here after ChEMBL document CHEMBL1138232, “Optimization of naphthalimide-imidazoacridone with potent antitumor activity leading to clinical candidate (HKH40A, RTA 502)” (J Med Chem, 2007).

Data set [1] is described as follows: Drug level in NCR nu/nu mouse plasma at 20 mg/kg, iv after 8 hrs. Format: ADME, organism-based. Also on record: dose 20 mg/kg, route intravenous. Summed up:
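Single i.v. dose of 20 mg/kg to ncr nu/nu mice and an F344 rat. Plasma concentrations followed over time and fitted by nonlinear regression to give distribution and elimination phases, AUC and apparent volumes of distribution. Detection limit 50 nM.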

For the next data set, the system named is HCT-15. Kind of data set: Antitumor activity against human HCT15 cells after 48 hrs. Format: functional. The conditions noted are these: HCT-15, 48 h. An outline of the steps: (§1)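 Tested in the NCI 60 human tumour cell line screen, with continuous drug exposure for 48 h. Values include LC50 derived from the screen.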
Another data set has as its system KM12. Briefly: Antitumor activity against human KM12 cells after 48 hrs. In kind it is functional. The conditions noted are these: KM12, 48 h. Summed up:
as §1

The test system of the next data set is CAKI-1. Briefly: Antitumor activity against human CAKI-1 cells after 48 hrs. The conditions noted are these: CAKI-1, 48 h. Format: functional. An outline of the steps:
as §1

Another data set has as its system NCI. Kind of data set: Antitumor activity against human NCI/ADR-RES cells after 48 hrs. In kind it is functional. Summed up: as §1
Setting [2] is: read-out: Log LC50 (the source's name) (converted).

For the compound `COc1ccc2c(c1)c(=O)c1c(NCCCN3CCN(CCCN4C(=O)c5cccc6cc([N+](=O)[O-])cc(c56)C4=O)CC3)ccc3ncn2c31.CS(=O)(=O)O`, the concentration at 8 h in data set [1] worked out at 70 nM. Further, the GI50 in the data set on HCT-15 was 3.09 nM; in the data set with KM12, 4.37 nM; in the data set on CAKI-1, 3.02 nM; with NCI, 24 nM. In addition, the CC50 in the data set with HCT-15 (setting [2]), with KM12 (setting [2]), in the data set with CAKI-1 (setting [2]) and with NCI (setting [2]) was over 1000 nM throughout. In addition, the TGI is over 1000 nM in the data set with HCT-15 (read-out: Log TGI (converted)), 537 nM in the data set with KM12 (read-out: Log TGI (converted)), 40.7 nM with CAKI-1 (read-out: Log TGI (converted)) and over 1000 nM with NCI (read-out: Log TGI (converted)).
